ChEMBL document CHEMBL1125051, “Synthesis and antineoplastic properties of ether-linked thioglycolipids” (1990)

What was measured:
C653 = experiment: Antineoplastic activity against C653 cell line in which [3H]-thymidine was incorporated into DNA; assay type: functional, Mus musculus; design: concentration or dose not given beside the values
Procedure, shortened: (§1)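 Mouse leukemic/myeloma/hybridoma lines kept at 37 °C in RPMI 1640 with 10% heat-inactivated FBS, penicillin, streptomycin, 50 μM mercaptoethanol. 2×10^4 cells/well exposed to drug at 40 μM for 48 h. Drug was diluted from 0.1 M ethanol stock into medium, and controls received ethanol-containing medium. [3H]thymidine (0.1 μCi/well) was then added for 24 h. Cells were harvested onto glass-fibre filters and water-washed, and DNA-incorporated counts were taken by scintillation as % of control.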

X63/OMIL3 cell line = experiment: Antineoplastic activity against X63/OMIL3 cell line in which [3H]thymidine was incorporated into DNA; assay type: functional, Mus musculus; design: concentration or dose not given beside the values; procedure, shortened: as §1
WEHI3B = experiment: Antineoplastic activity against WEHI 3B cell line in which [3H]thymidine was incorporated into DNA; assay type: functional, Mus musculus; design: concentration or dose not given beside the values; procedure, shortened: as §1
R6X-B15 = experiment: Antineoplastic activity against R6X-B15 cell line in which [3H]thymidine was incorporated into DNA; assay type: functional, Mus musculus; procedure, shortened: as §1
[1] = Time course effect on killing of WEHI 3B cells at 30 uM concentration, cells were incubated with it 48 hours before addition of [3H]thymidine; assay type: functional, cell-based; conditions: Mus musculus, WEHI3B
Procedure, shortened: (§2)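 Mouse WEHI 3B cells (RPMI 1640, 10% heat-inactivated FBS, penicillin, streptomycin, 50 μM mercaptoethanol, 37 °C) were seeded at 2×10^4 cells/well. Drug was diluted from 0.1 M ethanol stock into medium, with an ethanol vehicle control. After the stated preincubation, [3H]thymidine (0.1 μCi/well) was added for a further 24 h at 37 °C. Cells were harvested on glass-fibre filters, water-washed and scintillation-counted. Result is % cell survival versus control, mean ± SD, n = 8.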

[2] = Time course effect on killing of WEHI 3B cells at 40 uM concentration, cells were incubated with it 0 mins before addition of [3H]thymidine; assay type: functional, cell-based; conditions: Mus musculus, WEHI3B; procedure, shortened: as §2
[3] = Compound was evaluated for WEHI-3B cell viability after 24 hour at a concentration of 10 uM of compound was reported.; assay type: functional, Mus musculus
Procedure, shortened: (§3)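 WEHI-3B cells were treated with drug at 0–30 μM for 24 or 48 h in RPMI 1640 with 10% FBS at 37 °C. Cells were then diluted 1:10 in 2.5% trypan blue and counted by light microscopy, with dye-stained cells scored dead. Viability is given as % of untreated control.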

[4] = Time course effect on killing of WEHI 3B cells at 30 uM concentration, cells were incubated with it 3 hr before addition of [3H]thymidine; assay type: functional, cell-based; conditions: Mus musculus, WEHI3B; procedure, shortened: as §2
[5] = Compound was evaluated for WEHI-3B cell viability after 24 hour at a concentration of 2.5 uM of compound was reported.; assay type: functional, Mus musculus; procedure, shortened: as §3
[6] = Time course effect on killing of WEHI 3B cells at 40 uM concentration, cells were incubated with it 3 hr before addition of [3H]thymidine; assay type: functional, cell-based; conditions: Mus musculus, WEHI3B; procedure, shortened: as §2
[7] = Compound was evaluated for WEHI-3B cell viability after 48 hour at a concentration of 5 uM of compound was reported.; assay type: functional, Mus musculus; procedure, shortened: as §3
[8] = Compound was evaluated for WEHI-3B cell viability after 48 hour at a concentration of 1.25 uM of compound was reported.; assay type: functional, Mus musculus; procedure, shortened: as §3
[9] = Time course effect on killing of WEHI 3B cells at 40 uM concentration, cells were incubated with it 24 hr before addition of [3H]-thymidine; assay type: functional, cell-based; conditions: Mus musculus, WEHI3B; procedure, shortened: as §2
[10] = Time course effect on killing of WEHI 3B cells at 30 uM concentration, cells were incubated with it 72 hours before addition of [3H]thymidine; assay type: functional, cell-based; conditions: Mus musculus, WEHI3B; procedure, shortened: as §2
[11] = Time course effect on killing of WEHI 3B cells at 40 uM concentration, cells were incubated with it 48 hr before addition of [3H]thymidine; assay type: functional, cell-based; conditions: Mus musculus, WEHI3B; procedure, shortened: as §2
[12] = Compound was evaluated for WEHI-3B cell viability after 24 hour at a concentration of 1.25 uM of compound was reported.; assay type: functional, Mus musculus; procedure, shortened: as §3
[13] = Time course effect on killing of WEHI 3B cells at 30 uM concentration, cells were incubated with it 24 hr before addition of [3H]thymidine; assay type: functional, cell-based; conditions: Mus musculus, WEHI3B; procedure, shortened: as §2
[14] = Compound was evaluated for WEHI-3B cell viability after 24 hour at a concentration of 5 uM of compound was reported.; assay type: functional, Mus musculus; procedure, shortened: as §3
[15] = Compound was evaluated for WEHI-3B cell viability after 24 hour at a concentration of 30 uM of compound was reported.; assay type: functional, Mus musculus; procedure, shortened: as §3
[16] = Compound was evaluated for WEHI-3B cell viability after 48 hour at a concentration of 10 uM of compound was reported.; assay type: functional, Mus musculus; procedure, shortened: as §3
[17] = Time course effect on killing of WEHI 3B cells at 40 uM concentration, cells were incubated with it 6 hours before addition of [3H]-thymidine; assay type: functional, cell-based; conditions: Mus musculus, WEHI3B; procedure, shortened: as §2
[18] = Compound was evaluated for WEHI-3B cell viability after 48 hour at a concentration of 2.5 uM of compound was reported.; assay type: functional, Mus musculus; procedure, shortened: as §3
[19] = Compound was evaluated for WEHI-3B cell viability after 48 hour at a concentration of 0 uM of compound was reported.; assay type: functional, Mus musculus; procedure, shortened: as §3
[20] = Time course effect on killing of WEHI 3B cells at 30 uM concentration, cells were incubated with it 0 minutes before addition of [3H]thymidine; assay type: functional, cell-based; conditions: Mus musculus, WEHI3B; procedure, shortened: as §2
[21] = Compound was evaluated for WEHI-3B cell viability after 48 hour at a concentration of 30 uM of compound was reported.; assay type: functional, Mus musculus; procedure, shortened: as §3
[22] = Time course effect on killing of WEHI 3B cells at 30 uM concentration, cells were incubated with it 6 hr before addition of [3H]thymidine; assay type: functional, cell-based; conditions: Mus musculus, WEHI3B; procedure, shortened: as §2
[23] = Compound was evaluated for WEHI-3B cell viability after 24 hour at a concentration of 0 uM of compound was reported.; assay type: functional, Mus musculus; procedure, shortened: as §3
[24] = Time course effect on killing of WEHI 3B cells at 40 uM concentration, cells were incubated with it 72 hr before addition of [3H]thymidine; assay type: functional, cell-based; conditions: Mus musculus, WEHI3B; procedure, shortened: as §2

| Compound | Control (C653) | Control (X63/OMIL3 cell line) | Control (WEHI3B) | Control (R6X-B15) | Viable cells [3] | Viable cells [5] | Viable cells [7] | Viable cells [8] | Viable cells [12] | Viable cells [14] | Viable cells [15] | Viable cells [16] | Viable cells [18] | Viable cells [19] | Viable cells [21] | Viable cells [23] | other results |
| --- | --- | --- | --- | --- | --- | --- | --- | --- | --- | --- | --- | --- | --- | --- | --- | --- | --- |
| CCCCCCCCCCCCCCCCOC[C@@H](CO[C@@H]1O[C@@H](CO)[C@@H](O)[C@H](O)[C@@H]1O)OC | 70% | 95% | 82% | 89% |  |  |  |  |  |  |  |  |  |  |  |  |  |
| CCCCCCCCCCCCCCCCOC[C@@H](COP(=O)([O-])OCC[N+](C)(C)C)OC | 5% | 2.5% | 0.3% | 45% |  |  |  |  |  |  |  |  |  |  |  |  |  |
| CCCCCCCCCCCCCCCCOC[C@H](CS[C@@H]1O[C@@H](CO)[C@@H](O)[C@H](O)[C@H]1O)OC | 78% | 84% | 80% | 98% |  |  |  |  |  |  |  |  |  |  |  |  |  |
| CCCCCCCCCCCCCCCCOC[C@H](CO[C@@H]1O[C@@H](CO)[C@@H](O)[C@H](O)[C@@H]1O)OC | 7% | 42% | 26% | 75% |  |  |  |  |  |  |  |  |  |  |  |  |  |
| CCCCCCCCCCCCCCCCOC[C@H](CS[C@H]1O[C@@H](CO)[C@@H](O)[C@H](O)[C@H]1O)OC | 13% | 71% | 7% | 66% | 53% | 75% | 25% | 72% | 90% | 64% | 48% | 0.3% | 64% | 100% | 0% | 100% | Cell survival [1]: 46%; Cell survival [2]: 49%; Cell survival [4]: 57%; Cell survival [6]: 49%; Cell survival [9]: 20%; Cell survival [10]: 25%; Cell survival [11]: 0.5%; Cell survival [13]: 48%; Cell survival [17]: 27%; Cell survival [20]: 79%; Cell survival [22]: 53%; Cell survival [24]: 0% |
| CCCCCCCCCCCCCCCCOC[C@H](COP(=O)([O-])OCC[N+](C)(C)C)OC | 4% | 3% | 0.4% | 55% | 0% | 39% | 1% | 48% | 44% | 8% | 0% | 0% | 18% | 100% | 0% | 100% |  |
